Assay type in all cases: functional
In assay [1] the test system is Acinetobacter baumannii. Kind of assay: Antibacterial activity against imipenem-susceptible Acinetobacter baumannii ab3 by broth dilution method. Summed up:
(§1)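 Clinical isolates were collected at three Taiwan hospitals (1993–2003) and grown in tryptic soy broth at 37°C for 18 h. MIC by broth dilution following CLSI recommendations.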
Background: Broth dilution looks for growth in wells or tubes with falling amounts of substance.

Assay [2] has as its system Acinetobacter baumannii. As to the kind of experiment: Antibacterial activity against imipenem-resistant Acinetobacter baumannii abh14 by broth dilution method. The method in brief: as §1
Assay [3] relates to Acinetobacter baumannii. As to the kind of experiment: Antibacterial activity against imipenem-resistant Acinetobacter baumannii abh18 by broth dilution method. The method in brief: as §1
Assay [4] deals with Acinetobacter baumannii. Kind of assay: Antibacterial activity against imipenem-resistant Acinetobacter baumannii abh20 by broth dilution method. The method in brief:
as §1

Assay [5] deals with Acinetobacter baumannii. Kind of assay: Antibacterial activity against imipenem-resistant Acinetobacter baumannii abh26 by broth dilution method. The method in brief: as §1
Assay [6] has as its system Acinetobacter baumannii. As to the kind of experiment: Antibacterial activity against imipenem-resistant Acinetobacter baumannii abh29 by broth dilution method. Summed up: as §1
In assay [7] the test system is Acinetobacter baumannii. As to the kind of experiment: Antibacterial activity against imipenem-resistant Acinetobacter baumannii abh36 by broth dilution method. Summed up:
as §1

Assay [8] has as its system Acinetobacter baumannii. As to the kind of experiment: Antibacterial activity against imipenem-resistant Acinetobacter baumannii abh39 by broth dilution method. The method in brief:
as §1

For assay [9], the system named is Acinetobacter baumannii. Kind of assay: Antibacterial activity against imipenem-susceptible Acinetobacter baumannii ab4 by broth dilution method. The method in brief:
as §1

The test system of assay [10] is Acinetobacter baumannii. Kind of assay: Antibacterial activity against imipenem-susceptible Acinetobacter baumannii ab8 by broth dilution method. The method in brief: as §1
The test system of assay [11] is Acinetobacter baumannii. As to the kind of experiment: Antibacterial activity against imipenem-susceptible Acinetobacter baumannii ab12 by broth dilution method. Summed up:
as §1

In assay [12] the test system is Acinetobacter baumannii. As to the kind of experiment: Antibacterial activity against imipenem-susceptible Acinetobacter baumannii ab20 by broth dilution method. Summed up: as §1
Assay [13] concerns Acinetobacter baumannii. As to the kind of experiment: Antibacterial activity against imipenem-susceptible Acinetobacter baumannii ab1308 by broth dilution method. Summed up:
(§2)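 Clinical A. baumannii isolates collected at three Taiwanese hospitals, routinely grown in tryptic soy broth at 37°C for 18 h. MICs (μg ml⁻¹) were determined by broth dilution following CLSI recommendations, or by Etest strips following the manufacturer's instructions.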

The subject of assay [14] is Acinetobacter baumannii. As to the kind of experiment: Antibacterial activity against imipenem-susceptible Acinetobacter baumannii ab1254 by broth dilution method. The method in brief:
as §1

The subject of assay [15] is Acinetobacter baumannii. As to the kind of experiment: Antibacterial activity against imipenem-susceptible Acinetobacter baumannii ab1316 by broth dilution method. Summed up:
as §2

For assay [16], the system named is Acinetobacter baumannii. As to the kind of experiment: Antibacterial activity against imipenem-intermediate Acinetobacter baumannii ab1297 by broth dilution method. Summed up: as §2
Assay [17] relates to Acinetobacter baumannii. Kind of assay: Antibacterial activity against imipenem-resistant Acinetobacter baumannii ab1265 by broth dilution method. Summed up: as §1
In assay [18] the test system is Acinetobacter baumannii. Kind of assay: Antibacterial activity against imipenem-resistant Acinetobacter baumannii ab1266 by broth dilution method. Summed up: as §1
Assay [19] has as its system Acinetobacter baumannii. Kind of assay: Antibacterial activity against imipenem-resistant Acinetobacter baumannii abh9 by broth dilution method. The method in brief: as §1
The test system of assay [20] is Acinetobacter baumannii. As to the kind of experiment: Antibacterial activity against imipenem-resistant Acinetobacter baumannii abh11 by broth dilution method. The method in brief: as §1
For assay [21], the system named is Acinetobacter baumannii. As to the kind of experiment: Antibacterial activity against imipenem-resistant Acinetobacter baumannii abh13 by broth dilution method. Summed up: as §1
Assay [22] deals with Acinetobacter baumannii. Kind of assay: Antibacterial activity against imipenem-resistant Acinetobacter baumannii abh17 by broth dilution method. Summed up: as §1
In assay [23] the test system is Acinetobacter baumannii. As to the kind of experiment: Antibacterial activity against imipenem-resistant Acinetobacter baumannii abh37 by broth dilution method. The method in brief:
as §1

For assay [24], the system named is Acinetobacter baumannii. Kind of assay: Antibacterial activity against imipenem-susceptible Acinetobacter baumannii ATCC 19606 by broth dilution method. The conditions noted are these: ATCC 19606 = CIP 70.34 = JCM 6841.

The values that follow come from ChEMBL document CHEMBL1137650, “An OXA-66/OXA-51-like carbapenemase and possibly an efflux pump are associated with resistance to imipenem in Acinetobacter baumannii” (2007).

≈ marks a conversion by molar mass, not a printed value. A value given as a limit tells only on which side of the number the result lay.

As to `CO/N=C(\C(=O)N[C@@H]1C(=O)N2C(C(=O)[O-])=C(C[N+]3(C)CCCC3)CS[C@H]12)c1csc(N)n1` [CEFEPIME], the MIC with Acinetobacter baumannii [1] came to 6 µg/mL (≈ 12.5 µM); against Acinetobacter baumannii [2], 256 µg/mL (≈ 533 µM); against Acinetobacter baumannii [3], 256 µg/mL (≈ 533 µM); against Acinetobacter baumannii [4] it was 256 µg/mL (≈ 533 µM); in the assay with Acinetobacter baumannii [5], 256 µg/mL (≈ 533 µM); in the assay with Acinetobacter baumannii [6] it was 96 µg/mL (≈ 200 µM). Further, the MIC in the assay on Acinetobacter baumannii [7] and in the assay with Acinetobacter baumannii [8] was 256 µg/mL (≈ 533 µM) throughout.

Turning to `CCN1CCN(C(=O)N[C@@H](C(=O)N[C@@H]2C(=O)N3[C@@H]2SC(C)(C)[C@@H]3C(=O)O)c2ccccc2)C(=O)C1=O` [PIPERACILLIN], the MIC against Acinetobacter baumannii [1], in the assay with Acinetobacter baumannii [9], against Acinetobacter baumannii [10], in the assay with Acinetobacter baumannii [11], in the assay on Acinetobacter baumannii [12] and against Acinetobacter baumannii [13] was over 256 µg/mL throughout. The MIC in the assay on Acinetobacter baumannii [14], with Acinetobacter baumannii [15], in the assay on Acinetobacter baumannii [16], in the assay on Acinetobacter baumannii [17], against Acinetobacter baumannii [18] and in the assay on Acinetobacter baumannii [19] was over 256 µg/mL throughout. The MIC with Acinetobacter baumannii [20], with Acinetobacter baumannii [21], against Acinetobacter baumannii [2], in the assay with Acinetobacter baumannii [22], in the assay with Acinetobacter baumannii [3] and in the assay with Acinetobacter baumannii [4] was over 256 µg/mL in each case. In addition, the MIC against Acinetobacter baumannii [5], in the assay with Acinetobacter baumannii [6], in the assay with Acinetobacter baumannii [7], in the assay with Acinetobacter baumannii [23] and in the assay on Acinetobacter baumannii [8] was over 256 µg/mL throughout.

In the case of `O=C(O)c1cn(C2CC2)c2cc(N3CCNCC3)c(F)cc2c1=O` [CIPROFLOXACIN], the MIC in the assay with Acinetobacter baumannii [24] was 0.75 µg/mL (≈ 2.26 µM); in the assay with Acinetobacter baumannii [1] it was 0.125 µg/mL (≈ 0.377 µM); in the assay on Acinetobacter baumannii [9], 0.25 µg/mL (≈ 0.754 µM); against Acinetobacter baumannii [10] it was 0.38 µg/mL (≈ 1.15 µM); with Acinetobacter baumannii [11], 0.25 µg/mL (≈ 0.754 µM); in the assay on Acinetobacter baumannii [12], 3 µg/mL (≈ 9.05 µM). Also, the MIC in the assay with Acinetobacter baumannii [13], against Acinetobacter baumannii [14], against Acinetobacter baumannii [15], in the assay with Acinetobacter baumannii [16], in the assay with Acinetobacter baumannii [17] and in the assay on Acinetobacter baumannii [18] was over 32 µg/mL each time. Further, the MIC in the assay with Acinetobacter baumannii [19], with Acinetobacter baumannii [20], in the assay with Acinetobacter baumannii [21], against Acinetobacter baumannii [2], with Acinetobacter baumannii [22] and against Acinetobacter baumannii [3] was over 32 µg/mL throughout. Also, the MIC with Acinetobacter baumannii [4], in the assay with Acinetobacter baumannii [5], with Acinetobacter baumannii [6], against Acinetobacter baumannii [7], against Acinetobacter baumannii [23] and in the assay on Acinetobacter baumannii [8] was over 32 µg/mL each time.

With `NCC[C@H](O)C(=O)N[C@@H]1C[C@H](N)[C@@H](O[C@H]2O[C@H](CN)[C@@H](O)[C@H](O)[C@H]2O)[C@H](O)[C@H]1O[C@H]1O[C@H](CO)[C@@H](O)[C@H](N)[C@H]1O` [AMIKACIN], the MIC in the assay with Acinetobacter baumannii [1] is 3 µg/mL (≈ 5.12 µM); against Acinetobacter baumannii [9] it was 8 µg/mL (≈ 13.7 µM); in the assay on Acinetobacter baumannii [10] it was 12 µg/mL (≈ 20.5 µM); with Acinetobacter baumannii [11], over 256 µg/mL; in the assay on Acinetobacter baumannii [12] it was 128 µg/mL (≈ 219 µM); in the assay with Acinetobacter baumannii [13], over 256 µg/mL. Further, the MIC in the assay with Acinetobacter baumannii [14], against Acinetobacter baumannii [15], in the assay on Acinetobacter baumannii [16], against Acinetobacter baumannii [17], with Acinetobacter baumannii [18] and against Acinetobacter baumannii [19] was over 256 µg/mL throughout. In addition, the minimum inhibitory concentration (MIC) against Acinetobacter baumannii [20], with Acinetobacter baumannii [21], against Acinetobacter baumannii [2], against Acinetobacter baumannii [22], in the assay with Acinetobacter baumannii [3] and in the assay with Acinetobacter baumannii [4] was over 256 µg/mL throughout. Further, the MIC with Acinetobacter baumannii [5], against Acinetobacter baumannii [6], against Acinetobacter baumannii [7], against Acinetobacter baumannii [23] and against Acinetobacter baumannii [8] was over 256 µg/mL throughout.

On to `CC(C)(O/N=C(\C(=O)N[C@@H]1C(=O)N2C(C(=O)[O-])=C(C[n+]3ccccc3)CS[C@H]12)c1csc(N)n1)C(=O)O` [CEFTAZIDIME], for which the minimal inhibitory concentration (MIC) is 48 µg/mL (≈ 87.8 µM) in the assay on Acinetobacter baumannii [1]; 32 µg/mL (≈ 58.5 µM) against Acinetobacter baumannii [9]; 48 µg/mL (≈ 87.8 µM) against Acinetobacter baumannii [10]; 48 µg/mL (≈ 87.8 µM) in the assay with Acinetobacter baumannii [11]; 24 µg/mL (≈ 43.9 µM) in the assay on Acinetobacter baumannii [12]; over 256 µg/mL against Acinetobacter baumannii [13]. Besides, the MIC against Acinetobacter baumannii [14], in the assay on Acinetobacter baumannii [15], against Acinetobacter baumannii [16], with Acinetobacter baumannii [17], in the assay with Acinetobacter baumannii [18] and with Acinetobacter baumannii [19] was over 256 µg/mL throughout. In addition, the MIC against Acinetobacter baumannii [20], against Acinetobacter baumannii [21], against Acinetobacter baumannii [2], against Acinetobacter baumannii [22], against Acinetobacter baumannii [3] and against Acinetobacter baumannii [4] was over 256 µg/mL throughout. For the same compound, the MIC against Acinetobacter baumannii [5], against Acinetobacter baumannii [6], against Acinetobacter baumannii [7], in the assay on Acinetobacter baumannii [23] and in the assay on Acinetobacter baumannii [8] was over 256 µg/mL each time.

Take `CO/N=C(\C(=O)N[C@@H]1C(=O)N2C(C(=O)O)=C(COC(C)=O)CS[C@H]12)c1csc(N)n1` [CEFOTAXIME]: the MIC in the assay with Acinetobacter baumannii [24] was 16 µg/mL (≈ 35.1 µM); against Acinetobacter baumannii [1] it was over 256 µg/mL; in the assay on Acinetobacter baumannii [9], over 256 µg/mL; in the assay with Acinetobacter baumannii [10] it was over 256 µg/mL; against Acinetobacter baumannii [11] it was over 256 µg/mL; in the assay with Acinetobacter baumannii [12] it was over 256 µg/mL. In addition, the MIC in the assay on Acinetobacter baumannii [13], in the assay with Acinetobacter baumannii [14], in the assay on Acinetobacter baumannii [15], against Acinetobacter baumannii [16], against Acinetobacter baumannii [17] and against Acinetobacter baumannii [18] was over 256 µg/mL each time. The MIC against Acinetobacter baumannii [19], with Acinetobacter baumannii [20], with Acinetobacter baumannii [21], against Acinetobacter baumannii [2], in the assay with Acinetobacter baumannii [22] and with Acinetobacter baumannii [3] was over 256 µg/mL in each case. Besides, the MIC in the assay with Acinetobacter baumannii [4], against Acinetobacter baumannii [5], against Acinetobacter baumannii [6], against Acinetobacter baumannii [7], in the assay on Acinetobacter baumannii [23] and in the assay with Acinetobacter baumannii [8] was over 256 µg/mL in each case.

On to GENTAMICIN, for which the MIC is 256 µg/mL against Acinetobacter baumannii [1]; 256 µg/mL against Acinetobacter baumannii [9]; over 256 µg/mL with Acinetobacter baumannii [10]; over 256 µg/mL against Acinetobacter baumannii [11]; over 256 µg/mL with Acinetobacter baumannii [12]; over 256 µg/mL against Acinetobacter baumannii [13]. Besides, the MIC against Acinetobacter baumannii [14], in the assay on Acinetobacter baumannii [15], with Acinetobacter baumannii [16], in the assay on Acinetobacter baumannii [17], in the assay with Acinetobacter baumannii [18] and in the assay on Acinetobacter baumannii [19] was over 256 µg/mL throughout. Also, the MIC with Acinetobacter baumannii [20], with Acinetobacter baumannii [21], in the assay on Acinetobacter baumannii [2], in the assay on Acinetobacter baumannii [22], with Acinetobacter baumannii [3] and against Acinetobacter baumannii [4] was over 256 µg/mL in each case. Moreover, the MIC in the assay with Acinetobacter baumannii [5], in the assay on Acinetobacter baumannii [6], against Acinetobacter baumannii [7], against Acinetobacter baumannii [23] and in the assay with Acinetobacter baumannii [8] was over 256 µg/mL in each case.

In general, MIC refers to the lowest concentration found to suppress growth.
